Compound activity from PubChem BioAssay.
This is a sample that favours compounds with a hit; in the whole collection about 7.2% have one here.
PostGolgi ctrl = growth inhibition of yeast control strain, primary screen, counter-screen for post-Golgi transport modulator project; efflux-deficient yeast background strain, growth absorbance A615, 16 h; inhibition, % at 10 µM; 5% of 98,000 active; AID 738, 2007
PostGolgi yeast = phenotypic screen on post-Golgi transport, primary screen | 0.9% of 98,000 active | inhibition, % at 10 µM | post-Golgi transport phenotypic cell assay | AID 739, 2007;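 note: yeast cells grown in 1536-well plates; yeast grown about 18 h at 30C before absorbance read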
PLAP activator = PLAP enzyme activators, biochemical, luminescence, HTS; purified PLAP enzyme, luminescent substrate read-out; hits give high values; AID 696, 2007; 1.2% of 96,000 active; activation fold at 20 µM; in the data active = activation fold above about 2
Target sequence (P05187 whole entry, looked up): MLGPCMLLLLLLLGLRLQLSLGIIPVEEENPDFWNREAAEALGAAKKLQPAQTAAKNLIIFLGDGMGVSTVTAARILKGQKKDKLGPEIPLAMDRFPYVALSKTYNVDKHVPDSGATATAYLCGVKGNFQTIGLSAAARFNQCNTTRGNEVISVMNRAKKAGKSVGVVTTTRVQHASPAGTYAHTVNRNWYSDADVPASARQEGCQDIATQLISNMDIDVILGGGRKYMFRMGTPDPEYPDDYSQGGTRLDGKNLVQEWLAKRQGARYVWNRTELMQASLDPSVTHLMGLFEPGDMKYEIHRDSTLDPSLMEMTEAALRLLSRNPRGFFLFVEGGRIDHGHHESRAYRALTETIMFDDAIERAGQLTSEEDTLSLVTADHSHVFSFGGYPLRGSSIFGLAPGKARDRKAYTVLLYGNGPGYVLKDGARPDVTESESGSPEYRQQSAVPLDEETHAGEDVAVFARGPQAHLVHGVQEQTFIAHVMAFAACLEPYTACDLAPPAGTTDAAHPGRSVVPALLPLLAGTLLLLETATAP
Ecoli tolC = growth inhibitors of E. coli tolC mutant, primary screen, strain BW25113 ΔtolC::kan, 384-well | OD615 | growth inhibition, % at 10 µM (by protocol) | 2.2% of 65,000 active | AID 573, 2007;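 active = growth inhibition at or above a cutoff equal to the mean over every tested compound plus 3 SD, cut at about 60% in these data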;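 note: growth measured after 20 h incubation at 37 °C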
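Test system – E. coli BW25113 ΔtolC::kan, tolC deletion mutant strain · Detection – OD at 615 nm · Buffer or medium – LB with kanamycin 50 µg/mL · Times – 20 h compound exposure of bacteria at 37 °C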
E coli WT exp = growth inhibitors of wild-type E. coli, primary screen, strain BW25113, expanded library, OD600. AID 710, 2007. 0.15% of 98,000 active. growth inhibition, % at 100 µM. OD600 absorbance;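 active = growth inhibition above about 50% at one test dose, limit read from the data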;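 note: growth measured after 20 h incubation at 37 °C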
* marks the source's active call; other numbers are inactive results; / = no result given. Cut-off read from the data, not from the text of the source, unless noted: active = inhibition above about 30%; inactive = the rest.

SMILES	PostGolgi ctrl	PostGolgi yeast	PLAP activator	Ecoli tolC	E coli WT exp
CCn1nnc(-c2ccccc2NS(=O)(=O)c2ccc(S(=O)(=O)N(C)C3CCCCC3)cc2)n1	7	1	1.6	/	-21
Cc1c(NC(=O)CSc2nnc(C(C)Oc3ccc(Cl)cc3)n2-c2ccccc2)c(=O)n(-c2ccccc2)n1C (centres undefined)	32*	3	1.2	/	8
Cc1nn(-c2ccccc2)c2c1C(=O)N(c1ccccc1)C(=O)C(C)(C)C2	35*	4	1.3	/	4
Oc1c(C=Nc2cccnc2)sc2ccccc12	31*	3	1.6	8	-7
COc1ccc(NS(=O)(=O)c2ccc3oc(Nc4ccc5c(c4)OCCO5)nc3c2)cc1	13	-7	1.1	79*	-11
O=C(Cc1ccc(Cl)cc1)Nc1ccc(-c2nnc(-c3ccco3)o2)cc1	9	31*	0.9	11	-3
Cc1ccc(S(=O)(=O)N2CCC(C(=O)NCCc3ccccc3)CC2)cc1	5	3	0.8	/	-2
O=C(c1ccc(CNc2c(N3CCCC3)c(=O)c2=O)cc1)N1CCc2ccccc2C1	1	7	1.6	-10	-5
Cc1ccc(NC(=O)CS(=O)(=O)c2c[nH]c3ccccc23)c(C)c1	14	0	0.9	0	2
CC(C)CCn1c(SCC(N)=O)nc2c1c(=O)n(C)c(=O)n2C	-5	-7	1.2	-14	6
S=C(c1ccc(N2CCCC2)cc1)N1CCCCC1	11	-10	0.8	27	-5
O=C(N/N=C/c1cccc(Oc2ccccc2)c1)c1ccccc1Br	33*	-4	0.9	/	-8
CCOC(=O)c1ccc(NC(=O)c2ccc(CN3CCOCC3)cc2)cc1	27	94*	1.3	-14	-2
CCOc1cc(CNn2nnnc2N)cc(Cl)c1OCC(=O)NC(C)(C)C	6	9	1.1	/	6
CC(C)N1C(=O)c2ccccc2C1C(=O)NC1CCCCCC1 (centres undefined)	-12	1	1.2	1	5
N#Cc1nc(Cc2cccc3ccccc23)oc1NCCCN1CCOCC1	-2	0	1.7	37	26
COc1ccc(OC)c(C2C(C(=O)c3ccco3)=C(O)C(=O)N2CCCN2CCOCC2)c1 (centres undefined)	/	/	/	-5	/
C=CCn1c(COc2cccc3ccc(C)nc23)nnc1SCC(=O)OC	4	30*	1.5	-4	4
Cc1cccc(NCc2nc3ccccc3n2Cc2ccccc2)c1	66*	54*	20	/	-9
COc1ccccc1Cn1c(=O)c2ccccc2n2c(Sc3ncnc4sccc34)nnc12	42*	11	1.3	21	-5
CCN(C(=O)CSc1nnc(NC2CCCCC2)s1)C1CCS(=O)(=O)C1 (centres undefined)	2	-1	1	/	-9
N#Cc1cc2sc3nnc(-c4ccncc4)n3c2cc1C#N	37*	6	0.8	16	6
COc1cccc(OCCOc2c(OC)cccc2OC)c1	7	-4	1.3	-3	2
Cc1cc(N2CCOCC2)c2c(N)c(Br)cc(C)c2n1	-1	-3	2*	3	-9
CC1(C)CC(=O)C=C(NCCN2CCN(C(=O)Nc3ccc(Cl)cc3)CC2)C1	-2	-6	1	-2	3
SMILES	PostGolgi ctrl	PostGolgi yeast	PLAP activator	Ecoli tolC	E coli WT exp
Cc1nn(-c2ccccc2)c(C)c1/C=N/NC(=O)c1cc(C2CC2)[nH]n1	2	-3	0.9	/	-2
Cc1cc(NC(=O)c2noc3c2CCc2ccccc2-3)no1	-4	-5	1	-6	-7
O=C(CCn1c(=O)oc2ccccc21)NCCN1CCOCC1	/	/	/	-11	/
CCN(CCCNC(=O)C1CCCN(S(=O)(=O)c2cnc[nH]2)C1)c1ccccc1 (centres undefined)	0	5	1.4	1	3
O=C1/C(=C/c2ccc([N+](=O)[O-])cc2)C=C(c2ccccc2)N1c1ccc(O)cc1	74*	92*	1.2	/	-10
Cc1ccc(S(=O)(=O)NC(C)C(c2cccs2)N2CCN(c3ccccc3)CC2)cc1 (centres undefined)	47*	-9	1.1	/	-14
Cc1nc(CS(=O)(=O)c2ccccc2)cc(Sc2ccc(Cl)cc2Cl)n1	37*	5	1.2	/	-17
Cc1nc2sc(C(c3ccco3)N3CCN(c4ccccc4F)CC3)c(O)n2n1 (centres undefined)	/	/	1.6	0	/
Cc1cc(NC(=O)c2ccc(NC(=O)C(C)Oc3ccccc3)cc2)no1 (centres undefined)	-13	-2	/	-12	-10
Cc1n[nH]c(C)c1S(=O)(=O)N(CC(=O)Nc1ccc2c(c1)OCCO2)c1ccc(C(C)C)cc1	4	-1	2*	66*	-3
COc1ccc(S(=O)(=O)Nc2cc3c4c(oc3c3ccccc23)CCCC4=O)cc1	45*	2	1.2	/	-2
CCCCCc1c(C)nc(Nc2ccccc2)[nH]c1=O	24	12	1.1	75*	1
O=c1c2cc(N3CCOCC3)ccc2[nH]c(=S)n1Cc1ccc(Cl)cc1	40*	1	1.4	/	-2
CCCSc1nnc(NC(=O)c2nc(SC)ncc2Cl)s1	35*	3	1	/	0
O=S(=O)(NC1CC2CCC1C2)c1ccc(Br)s1 (centres undefined)	91*	90*	0.8	38	10
O=C(CC1CCCCC1)c1c(O)c2ccccc2oc1=O	9	0	0.9	100*	3
COc1ccc(C2N(S(=O)(=O)c3ccc(C)cc3)CCN2S(=O)(=O)c2ccc(C)cc2)cc1	14	4	1.4	/	-11
CC(C)(C)NC(=O)CN(C(=O)CNC(=O)c1cccs1)c1ccc2c(c1)OCCO2	6	-8	1	/	-7
Cc1cc(SCC(=O)N/N=C/c2ccc(O)c(O)c2O)c(C)cc1Br	18	3	2.2*	/	31
CCn1cc(C(=O)N[C@H](C)c2ccccc2)c(=O)c2cc(F)c(N3CCN(C)CC3)cc21	2	3	1.6	/	1
Cn1cc(Cl)nc1C(O)c1ccccc1 (centres undefined)	/	/	/	7	/
Cc1c(C(=O)N2CCN(c3ccccc3)CC2)sc2ncnc(N3CCN(c4ccccc4)CC3)c12	/	/	/	15	/
COc1cccc(NC(=O)NC2CCN(Cc3nnnn3Cc3ccc(F)cc3)CC2)c1	0	22	2.1*	19	-4
C(=C\c1ccccc1)/CSc1nnc(-c2cccnc2)o1	33*	-9	0.9	13	5
NS(=O)(=O)c1ccc(CCNc2cc(=O)n(Cc3ccc(F)cc3)c(=O)[nH]2)cc1	-1	0	0.7	-9	-6
CC12CN3CC(C)(CN(C1)C3c1cc(Br)ccc1O)C2=O (centres undefined)	2	21	1	-5	0
COc1ccc(OC)c(C(=O)CSc2nccc(-c3ccc(Br)cc3)n2)c1	7	19	1.4	/	-9
COc1cnc(-c2ccccn2)nc1Sc1ccc(Cl)cc1	35*	3	0.9	/	1
